Assay results from ChEMBL document CHEMBL4715714, “Design, synthesis and biological evaluation of thiosemicarbazones, hydrazinobenzothiazoles and arylhydrazones as anticancer agents with a potential to overcome multidrug resistance” (Eur J Med Chem, 2016).
The source made the active and inactive calls. The rule behind the calls is not given here.

Legend:
MES-SA [1] = experiment: Cytotoxicity against human MES-SA cells transfected with mCherry fluorescent protein assessed as inhibition of cell proliferation incubated for 72 hrs by fluorescent assay; type: functional, cell-based
In short: (§1)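 MES-SA and MES-SA/Dx5 cells were made to stably express mCherry by lentiviral transduction. Cells were seeded at 5000 (96-well) or 2500 (384-well) per well, allowed to attach 24 h, then treated with compound dilutions for 72 h. Viability was read as fluorescence, excitation 585 nm, emission 610 nm.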

MES-SA/Dx5 [2] = experiment: Cytotoxicity against human MES-SA/DX5 cells transfected with mCherry fluorescent protein assessed as inhibition of cell proliferation incubated for 72 hrs by fluorescent assay; type: functional, cell-based; in short: as §1
KB-V1 = experiment: Cytotoxicity against human KB-V1 cells assessed as inhibition of cell proliferation incubated for 72 hrs by MTT assay; type: functional, cell-based; settings: KB-V1, 72 h
In short: (§2)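 Cells were seeded (10000/well for A2780, 5000/well for MES-SA/Dx5 and KB-3-1/V1) and left to attach 12 h, then exposed to compound for 72 h. Medium was removed, and MTT (0.83 mg/mL) was added for 1 h at 37 °C. Cells were lysed in DMSO and absorbance read at 540 nm. Signal was corrected for unstained lysate background, normalized to untreated cells, and IC50 taken from a sigmoidal dose-response fit.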

KB 3-1 = experiment: Cytotoxicity against human KB-3-1 cells assessed as inhibition of cell proliferation incubated for 72 hrs by MTT assay; type: functional, cell-based; settings: KB 3-1, 72 h; in short: as §2
MES-SA/Dx5 [3] = experiment: Cytotoxicity against human MES-SA/DX5 cells assessed as inhibition of cell proliferation incubated for 72 hrs by MTT assay; type: functional, cell-based; settings: MES-SA/Dx5, 72 h; in short: as §2
[4] = Cytotoxicity against human A2780adr cells assessed as inhibition of cell proliferation incubated for 72 hrs by MTT assay; type: functional, cell-based; settings: A2780 ADR; in short: as §2
MES-SA [5] = experiment: Cytotoxicity against human MES-SA cells assessed as inhibition of cell proliferation incubated for 72 hrs by MTT assay; type: functional, cell-based; in short: as §2
A2780 = experiment: Cytotoxicity against human A2780 cells assessed as inhibition of cell proliferation incubated for 72 hrs by MTT assay; type: functional, cell-based; settings: A2780, 72 h; in short: as §2
[6] = Selectivity ratio of IC50 for human MES-SA cells to IC50 for human MES-SA/DX5 cells incubated for 72 hrs by MTT assay; type: functional
In short: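 The selectivity ratio is the IC50 in P-gp-negative parental cells divided by the IC50 in the P-gp-positive resistant partner.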

[7] = Homo sapiens, MES-SA, 72 h, read-out: IC50
[8] = Homo sapiens, MES-SA, 72 h, read-out: pIC50 (converted)
[9] = Homo sapiens, MES-SA/Dx5, 72 h, read-out: IC50
[10] = Homo sapiens, MES-SA/Dx5, 72 h, read-out: pIC50 (converted)

Row | Compound | IC50 (MES-SA [1]; [7]) | IC50 (MES-SA [1]; [8]) | IC50 (MES-SA/Dx5 [2]; [9]) | IC50 (MES-SA/Dx5 [2]; [10]) | IC50 (MES-SA/Dx5 [3]; read-out: IC50) | IC50 (MES-SA [5]; read-out: IC50) | other results
1 | Cc1cc(/C=N/Nc2ccccn2)nc2ccccc12 | 560 nM | 537 nM | 400 nM | 398 nM |  |  | 
2 | O=[N+]([O-])c1ccc(NC(=S)N/N=C/c2ccccn2)cc1 | 2740 nM | 2690 nM | 2740 nM | 2750 nM | 1830 nM | 2700 nM | IC50 (KB-V1; read-out: IC50): 1990 nM; IC50 (KB-V1; read-out: pIC50 (converted)): 1780 nM; IC50 (KB 3-1; read-out: IC50): 1050 nM; IC50 (KB 3-1; read-out: pIC50 (converted)): 1020 nM; IC50 (MES-SA/Dx5 [3]; read-out: pIC50 (converted)): 1780 nM; IC50 ([4]; read-out: IC50): 1370 nM; IC50 ([4]; read-out: pIC50 (converted)): 1350 nM; IC50 (MES-SA [5]; read-out: pIC50 (converted)): 2570 nM; IC50 (A2780; read-out: IC50): 670 nM; IC50 (A2780; read-out: pIC50 (converted)): 617 nM
3 | O=[N+]([O-])c1ccc(O)c(/C=N/NC(=S)Nc2ccccc2C(F)(F)F)c1 | 21100 nM |  | 13900 nM |  |  |  | 
4 | O=[N+]([O-])c1ccc(O)c(/C=N/Nc2nc3ccccc3s2)c1 | 4070 nM | 3800 nM | 1990 nM | 1860 nM |  |  | 
5 | S=C(N/N=C/c1ccccn1)Nc1ccccc1 | 720 nM | 692 nM | 580 nM | 562 nM |  |  | 
6 | C/C(=N\NC(=S)Nc1cccc(C(F)(F)F)c1)c1ccccn1 | 9590 nM | 9550 nM | 11700 nM | 11700 nM |  |  | 
7 | CCc1ccc(/C=N/Nc2nc3ccccc3s2)nc1 | 4260 nM | 4270 nM | 3830 nM | 3550 nM | 1850 nM | 3240 nM | IC50 (KB-V1; read-out: IC50): 1140 nM; IC50 (KB-V1; read-out: pIC50 (converted)): 1150 nM; IC50 (KB 3-1; read-out: IC50): 610 nM; IC50 (KB 3-1; read-out: pIC50 (converted)): 933 nM; IC50 (MES-SA/Dx5 [3]; read-out: pIC50 (converted)): 1860 nM; IC50 ([4]; read-out: IC50): 620 nM; IC50 ([4]; read-out: pIC50 (converted)): 589 nM; IC50 (MES-SA [5]; read-out: pIC50 (converted)): 3160 nM; IC50 (A2780; read-out: IC50): 810 nM; IC50 (A2780; read-out: pIC50 (converted)): 813 nM; Ratio IC50 [6]: 1.68
8 | C/C(=N\NC(=S)Nc1ccccc1)c1ccccn1 |  |  |  |  |  |  | pIC50 (MES-SA [1]): inactive; pIC50 (MES-SA/Dx5 [2]): inactive
9 | COc1ccccc1/C=N/Nc1nc2ccccc2s1 |  |  |  |  |  |  | pIC50 (MES-SA [1]): inactive; IC50 (MES-SA [1]; mes-sa): Not Active; pIC50 (MES-SA/Dx5 [2]): inactive; IC50 (MES-SA/Dx5 [2]; mes-sa/dx5): Not Active
10 | FC(F)(F)c1cccc(NC(=S)N/N=C/c2ccccn2)c1 | 850 nM | 832 nM | 720 nM | 692 nM |  |  | 
11 | C/C(=N\NC(=S)Nc1ccc(C)cc1)c1ccccc1O | 10900 nM | 9770 nM | 3460 nM | 4370 nM |  |  | 
12 | COc1cc(N/N=C/c2ccccn2)ncn1 | 2450 nM | 2340 nM | 2710 nM | 2570 nM | 2490 nM | 2820 nM | IC50 (KB-V1; read-out: IC50): 2830 nM; IC50 (KB-V1; read-out: pIC50 (converted)): 2820 nM; IC50 (KB 3-1; read-out: IC50): 1950 nM; IC50 (KB 3-1; read-out: pIC50 (converted)): 1910 nM; IC50 ([4]; read-out: IC50): 1950 nM; IC50 ([4]; read-out: pIC50 (converted)): 1950 nM; IC50 (A2780; read-out: IC50): 1730 nM; IC50 (A2780; read-out: pIC50 (converted)): 1740 nM
13 | COc1ccc(NC(=S)N/N=C/c2cccc(C)n2)cc1 | 4720 nM | 4680 nM | 4220 nM | 4170 nM |  |  | 
14 | COc1ccc(NC(=S)N/N=C(\C)c2ccccc2N)cc1 | 18500 nM |  | 17700 nM |  | 8020 nM | 10700 nM | IC50 (KB-V1; read-out: IC50): 22300 nM; IC50 (KB-V1; read-out: pIC50 (converted)): 22400 nM; IC50 (KB 3-1; read-out: IC50): 20600 nM; IC50 (KB 3-1; read-out: pIC50 (converted)): 20400 nM; IC50 (MES-SA/Dx5 [3]; read-out: pIC50 (converted)): 7940 nM; IC50 ([4]; read-out: IC50): 4870 nM; IC50 ([4]; read-out: pIC50 (converted)): 4900 nM; IC50 (MES-SA [5]; read-out: pIC50 (converted)): 10500 nM; IC50 (A2780; read-out: IC50): 4350 nM; IC50 (A2780; read-out: pIC50 (converted)): 4270 nM
15 | CCc1ccc(/C=N/NC(=S)Nc2ccc(OC)cc2)nc1 | 96 nM |  | 56 nM |  | 72 nM | 420 nM | IC50 (MES-SA/Dx5 [3]; read-out: pIC50 (converted)): 63.1 nM; IC50 (MES-SA [5]; read-out: pIC50 (converted)): 417 nM
16 | C/C(=N\Nc1ccccn1)c1ccccn1 | 102 nM | 77.6 nM | 59 nM | 58.9 nM |  |  | 
17 | CCc1ccc(/C=N/NC(=S)Nc2ccc([N+](=O)[O-])cc2)nc1 | 10500 nM |  | 11000 nM |  | 8020 nM | 10900 nM | IC50 (KB-V1; read-out: IC50): 8930 nM; IC50 (KB-V1; read-out: pIC50 (converted)): 8910 nM; IC50 (KB 3-1; read-out: IC50): 8030 nM; IC50 (KB 3-1; read-out: pIC50 (converted)): 7940 nM; IC50 (MES-SA/Dx5 [3]; read-out: pIC50 (converted)): 8130 nM; IC50 (MES-SA [5]; read-out: pIC50 (converted)): 10700 nM
18 | C/C(=N\NC(=S)Nc1cccc(C)c1)c1ccccn1 | 32 nM | 31.6 nM | 63 nM | 61.7 nM |  |  | 
